We go through 4 molecules from ChEMBL document CHEMBL1152248, “The 'Ethereal' nature of TLR4 agonism and antagonism in the AGP class of lipid A mimetics” (Bioorg Med Chem Lett, 2008).

The source made the active and inactive calls. No cut-off for these calls is given here.

Data set [1] addresses T1, Toll-like receptor 4 (Homo sapiens, UniProt O00206). The data set can be described thus: Agonist activity at TLR4 in human PBMC assessed as induction of TNFalpha production after 18 hrs by sandwich ELISA. The format is functional. The method in brief:
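Human monocytes were isolated by 2 h adherence to tissue-culture plates. They were exposed to compound over a 0–10,000 range in 0.2% aq triethanolamine (TEOA) for 18 h. TNF-α in supernatants was measured by sandwich ELISA. Data are three replicate samples from one of three donors. ED50 was fitted with a four-parameter logistic dose–response model.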

Data set [2] has as its system Mus musculus. The experiment in a line: Inhibition of LPS-induced serum TNFalpha production in iv dosed BALB/c mouse after 1.5 hrs by ELISA. It counts as functional, organism-based. The method in brief:
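BALB/c mice (n = 3) were given 5 ng LPS iv, either alone or together with 0.2% TEOA vehicle or test compound. Serum was collected 1.5 h post-injection and TNF-α was measured by ELISA.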

The target of data set [3] is T1, Toll-like receptor 4. The experiment in a line: Antagonist activity at TLR4 in human PBMC assessed as inhibition of LPS-stimulated TNFalpha production pre-incubated for 30 mins before LPS challenge measured after 18 hrs by ELISA. The format is functional. An outline of the steps:
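Adherence-isolated human monocytes were preincubated with compound for 30 min, then stimulated with 100 ng/mL E. coli LPS. Supernatant TNF-α was measured by ELISA after 18 h. IC50 was fitted with a four-parameter logistic dose–response model.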
(In general: An ELISA detects its analyte on a solid surface through an enzyme-linked reagent.)

The test system of data set [4] is Listeria monocytogenes. The experiment in a line: Inhibition of CRX-527-mediated protection against Listeria monocytogenes infected iv dosed BALB/c mouse administered 2 days prior to bacterial challenge measured after 2 days. As to conditions: in vivo, 48 h. The format is organism-based. The method in brief: (§1)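 BALB/c mice got AGP iv in 100 µL of 0.2% aq TEOA 2 days before iv challenge with 10^5 L. monocytogenes. Two days after challenge, splenic CFUs were counted by serial dilution of homogenates. Log10 relative protection is control-group log10 CFU/spleen minus test-group log10 CFU/spleen.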

For data set [5], the system named is Listeria monocytogenes. The experiment in a line: Protection against Listeria monocytogenes infected iv dosed BALB/c mouse assessed as reduction in splenic bacteria administered 2 days prior to bacterial challenge measured after 2 days. The format is functional, organism-based. An outline of the steps: as §1
Data set [6] relates to Influenza A virus. The experiment in a line: Protection against Influenza A/HK/68 virus infected BALB/c mouse assessed as survival at 5 mg/kg, intranasal administered 2 days prior to influenza challenge measured after 21 days. As to conditions: inhaled or nasal. The format is functional. The method in brief: (§2)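 Female/male unspecified BALB/c mice, 8 per group, given compound intranasally in 0.2% aqueous triethanolamine vehicle 2 days before intranasal influenza challenge. Vehicle-only group as control. Read-out is percent survival, recorded over 21 days after viral challenge.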

Data set [7] deals with Influenza A virus. The experiment in a line: Protection against Influenza A/HK/68 virus infected BALB/c mouse assessed as survival at 0.005 mg/kg, intranasal administered 2 days prior to influenza challenge measured after 21 days. As to conditions: inhaled or nasal. It counts as functional. The method in brief: as §2
In data set [8] the test system is Influenza A virus. The data set can be described thus: Protection against Influenza A/HK/68 virus infected BALB/c mouse assessed as survival at 0.5 mg/kg, intranasal administered 2 days prior to influenza challenge measured after 21 days. It counts as functional. As to conditions: inhaled or nasal. The method in brief: as §2
Data set [9] concerns Influenza A virus. The experiment in a line: Protection against Influenza A/HK/68 virus infected BALB/c mouse assessed as survival at 0.05 mg/kg, intranasal administered 2 days prior to influenza challenge measured after 21 days. It counts as functional. As to conditions: inhaled or nasal. An outline of the steps:
as §2

T1 sequence (O00206 whole entry): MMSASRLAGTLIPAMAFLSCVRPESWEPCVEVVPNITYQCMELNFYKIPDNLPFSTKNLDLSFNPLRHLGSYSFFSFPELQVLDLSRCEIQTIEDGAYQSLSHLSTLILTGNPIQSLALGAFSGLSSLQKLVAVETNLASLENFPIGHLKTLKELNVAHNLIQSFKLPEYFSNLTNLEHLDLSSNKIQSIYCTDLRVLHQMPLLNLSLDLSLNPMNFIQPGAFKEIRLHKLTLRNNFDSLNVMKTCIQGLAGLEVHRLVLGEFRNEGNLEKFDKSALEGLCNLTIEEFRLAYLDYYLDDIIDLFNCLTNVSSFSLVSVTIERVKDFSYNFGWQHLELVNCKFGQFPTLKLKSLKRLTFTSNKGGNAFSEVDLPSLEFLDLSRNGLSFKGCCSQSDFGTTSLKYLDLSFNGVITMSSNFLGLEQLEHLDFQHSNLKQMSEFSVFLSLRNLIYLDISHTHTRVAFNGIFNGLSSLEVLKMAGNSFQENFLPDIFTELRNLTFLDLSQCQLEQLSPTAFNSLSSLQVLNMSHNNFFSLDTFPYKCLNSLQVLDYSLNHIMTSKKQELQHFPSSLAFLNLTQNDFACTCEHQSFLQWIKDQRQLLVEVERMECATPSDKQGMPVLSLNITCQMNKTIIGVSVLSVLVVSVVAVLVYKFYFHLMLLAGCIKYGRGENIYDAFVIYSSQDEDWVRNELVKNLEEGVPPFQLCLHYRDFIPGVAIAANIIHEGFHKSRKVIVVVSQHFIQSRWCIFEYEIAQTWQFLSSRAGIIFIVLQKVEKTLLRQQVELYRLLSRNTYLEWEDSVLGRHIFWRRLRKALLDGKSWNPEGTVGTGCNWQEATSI

As a reminder, the IC50 is the concentration needed to halve the response being measured. For `CCCCCCCCCCC[C@H](CC(=O)N[C@H]1[C@H](OC[C@H](NC(=O)C[C@@H](CCCCCCCCCCC)OCCCCCC)C(=O)O)O[C@H](CO)[C@@H](OP(=O)(O)O)[C@@H]1OC(=O)C[C@@H](CCCCCCCCCCC)OCCCCCC)OCCCCCC`, the outcome in data set [1] and in data set [2] was inactive. The IC50 in data set [3] was 5.3 nM. The Activity entry in data set [4] is listed as “Not Active”.
On to `CCCCCCCCCCC[C@H](CC(=O)N[C@H]1[C@H](OC[C@H](NC(=O)C[C@@H](CCCCCCCCCCC)OCCCCCCCCCC)C(=O)O)O[C@H](CO)[C@@H](OP(=O)(O)O)[C@@H]1OC(=O)C[C@@H](CCCCCCCCCCC)OCCCCCCCCCC)OCCCCCCCCCC`, for which the ED50 in [1] was found to be 0.17 nM. Besides, the result in [5] was Active. In addition, in data set [3], the outcome was inactive. The survival at 5 mg/kg in data set [6] was found to be 100%. In data set [7], the survival at 0.005 mg/kg came out at 20%. Moreover, the survival at 0.5 mg/kg in data set [8] was 80%. The survival at 0.05 mg/kg in [9] turned out to be 60%.
As to `CCCCCCCCCCC[C@H](CC(=O)N[C@H]1[C@H](OC[C@H](NC(=O)C[C@@H](CCCCCCCCCCC)OC(=O)CCCCCCCCC)C(=O)O)O[C@H](CO)[C@@H](OP(=O)(O)O)[C@@H]1OC(=O)C[C@@H](CCCCCCCCCCC)OC(=O)CCCCCCCCC)OC(=O)CCCCCCCCC`, in data set [1], the ED50 worked out at 0.39 nM. In data set [5], the outcome was Active. In addition, in data set [3], the result was inactive. Moreover, the survival at 5 mg/kg in data set [6] came to 100%. The survival at 0.005 mg/kg in data set [7] is 30%. Besides, the survival at 0.5 mg/kg in data set [8] is 70%. Moreover, the survival at 0.05 mg/kg in [9] stood at 70%.
With `CCCCCCCCCCC[C@H](CC(=O)N[C@H]1[C@H](OC[C@H](NC(=O)C[C@@H](CCCCCCCCCCC)OC(=O)CCCCC)C(=O)O)O[C@H](CO)[C@@H](OP(=O)(O)O)[C@@H]1OC(=O)C[C@@H](CCCCCCCCCCC)OC(=O)CCCCC)OC(=O)CCCCC`, the outcome in [1] was inactive. Besides, the outcome in [2] was Active. Further, the IC50 in data set [3] worked out at 2.4 nM. For the same molecule, the Activity entry in data set [4] is recorded as “Dose-dependent effect”.
